Measurements collected from several papers.
Each line is one published result; the experiments were not run side by side.
Target: Muscarinic acetylcholine receptor M2 (CHRM2, Homo sapiens, UniProt P08172)
Concentration: 10 µM
Sequence (P08172 1-466, as in one of the studies): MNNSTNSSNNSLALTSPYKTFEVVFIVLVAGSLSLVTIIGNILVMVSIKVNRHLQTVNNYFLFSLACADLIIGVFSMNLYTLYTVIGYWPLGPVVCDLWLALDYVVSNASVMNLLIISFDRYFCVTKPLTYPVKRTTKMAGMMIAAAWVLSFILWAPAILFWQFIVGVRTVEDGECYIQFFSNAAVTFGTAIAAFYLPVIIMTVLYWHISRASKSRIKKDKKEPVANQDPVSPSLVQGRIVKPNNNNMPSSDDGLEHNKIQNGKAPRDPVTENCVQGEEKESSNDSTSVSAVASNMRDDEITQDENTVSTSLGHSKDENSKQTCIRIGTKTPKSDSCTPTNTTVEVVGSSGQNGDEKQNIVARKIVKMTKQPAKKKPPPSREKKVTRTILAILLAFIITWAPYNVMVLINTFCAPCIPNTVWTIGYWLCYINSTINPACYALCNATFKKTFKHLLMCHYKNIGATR

| SMILES | test | quantity | value |
| --- | --- | --- | --- |
| Nc1ncc(-c2nc(N3CCOCC3)nc(N3CCOCC3)n2)c(C(F)F)n1 | cell-free assay, radioligand | remaining signal | 117% |
| CC(C)N1CCC[C@H]1CNC(=O)c1cn(C2CCCC2)c(=O)c2c1c1ccccc1n2C | ligand displacement, radioligand | inhibition | 1% |
| CCN(CC)CCCC[C@H](NC(=O)[C@H](CC(C)C)NC(=O)[C@H](C)NC(=O)[C@H](Cc1ccccc1)NC(=O)c1ccc(C(C)(C)C)cc1)C(=O)N[C@@H](CO)C(=O)OC | ligand displacement, radioligand | inhibition | -6% |
| COCc1c(-c2cc3cc(C)cc(OC)c3s2)c2c(N)ncnn2c1CN1CCNC(=O)C1 | ligand displacement, radioligand | inhibition | -1% |
| Cn1cncc1[C@@](O)(COc1ccc(C#N)cc1-c1ccc(OC(F)(F)F)cc1)c1ccc(C#N)cc1 | ligand displacement | inhibition | -11.9% |
| CN1CC[C@]2(C)c3cc(OC(=O)Nc4ccccc4)ccc3N(C)[C@H]12 | ligand displacement, radioligand | inhibition | 0% |
| c1ccc(C(NCCNC(c2ccccc2)c2ccccc2)c2ccccc2)cc1 | cell-free assay | inhibition | 45% |
| Clc1ccc2c(C3CCN(CCc4c[nH]c5ccccc45)CC3)c[nH]c2c1 | ligand displacement, radioligand | inhibition | 15% |
| C[C@H](C(=O)N[C@H]1COc2ccccc2[C@@H]1S(C)(=O)=O)c1ccc(F)cc1 | cell-free assay | inhibition | 5% |
| Cc1c(N2CCNCC2)nc2ccc(Br)cc2c1C(=O)NC[C@H](CCC(=O)O)c1ccccc1Cl | ligand displacement | inhibition | 13.8% |
